Measurements reported in PMC9540497 (Clinical Pharmacology and Therapeutics, 2022).
Read-outs that look alike come from different tables or passages of the source. One block for each compound: values may come before it.

How the values were obtained:
[1] = type: in vivo, human; conditions: for AUC(0-inf) / Cmax / half-life / Tmax: female, human, plasma, oral; for AUC(0-inf): AUC0–inf; for AUC(0-inf) / Cmax: mean (CV%); for half-life: t 1/2, mean (CV%); for Tmax: median (minimum, maximum)
Method in brief: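 Healthy women received a single oral contraceptive dose (0.03 mg EE, 3 mg DRSP) fed on days 1, 8 and 18, with test compound 600 mg once daily on days 8–23. Blood was drawn predose and at 0.5–120 h postdose. EE and DRSP were measured by validated UHPLC-MS/MS (LLOQ 2.5 pg/mL and 0.5 ng/mL). LS geometric mean ratios (90% CI) of ln Cmax and AUC0–inf came from a mixed model (day fixed, subject random).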

CYP3A4 [2] = molecular target: T1, CYP3A4 (Homo sapiens, UniProt P08684); conditions: cited from earlier work
T1 sequence (P08684 whole entry): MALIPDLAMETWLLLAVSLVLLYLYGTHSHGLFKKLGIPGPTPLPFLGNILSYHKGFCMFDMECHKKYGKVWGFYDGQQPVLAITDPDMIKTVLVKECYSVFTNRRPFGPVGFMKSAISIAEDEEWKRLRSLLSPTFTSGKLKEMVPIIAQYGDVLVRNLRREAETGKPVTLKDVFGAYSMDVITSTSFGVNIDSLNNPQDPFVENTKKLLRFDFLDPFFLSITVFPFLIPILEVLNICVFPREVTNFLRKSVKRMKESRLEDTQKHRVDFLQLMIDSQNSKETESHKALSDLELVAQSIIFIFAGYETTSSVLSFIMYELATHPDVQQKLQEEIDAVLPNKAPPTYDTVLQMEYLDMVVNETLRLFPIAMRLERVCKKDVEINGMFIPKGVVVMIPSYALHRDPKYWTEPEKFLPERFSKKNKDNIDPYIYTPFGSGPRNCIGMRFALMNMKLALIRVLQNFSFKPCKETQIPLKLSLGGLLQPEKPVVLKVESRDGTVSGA

SULT1E1 [3] = molecular target: T2, SULT1E1 (Homo sapiens, UniProt P49888); experiment: SULT1E1 in vitro inhibition test; type: biochemical
T2 sequence (P49888 1-294): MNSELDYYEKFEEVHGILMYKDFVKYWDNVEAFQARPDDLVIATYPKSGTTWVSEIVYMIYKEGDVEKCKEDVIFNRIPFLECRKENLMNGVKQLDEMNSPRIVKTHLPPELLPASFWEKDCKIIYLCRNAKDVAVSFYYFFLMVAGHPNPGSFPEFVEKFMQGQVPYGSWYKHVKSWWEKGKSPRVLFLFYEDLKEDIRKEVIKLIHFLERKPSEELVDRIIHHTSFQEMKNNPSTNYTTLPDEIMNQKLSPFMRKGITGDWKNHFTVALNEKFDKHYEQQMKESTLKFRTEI
Method in brief: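 Recombinant human SULT1E1 expressed in E. coli was incubated with EE 5 nM as substrate. Test compound was tested at 0.8, 2, 8, 20, 80 and 200 µM, with quercetin 0.5 µM as positive control and a DMSO solvent control. Metabolite formation was read by UHPLC-MS/MS peak area, and activity was expressed relative to solvent control (n = 3). IC50 came from a sigmoidal fit; tentative Ki came from Cheng–Prusoff assuming competitive inhibition and substrate concentration equal to Km.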

UGT1A1 = molecular target: T3, UGT1A1 (Homo sapiens, UniProt P22309); type: in vivo; conditions: 600 mg q.d.; day 18 vs day 1; three subjects
T3 sequence (P22309 26-533): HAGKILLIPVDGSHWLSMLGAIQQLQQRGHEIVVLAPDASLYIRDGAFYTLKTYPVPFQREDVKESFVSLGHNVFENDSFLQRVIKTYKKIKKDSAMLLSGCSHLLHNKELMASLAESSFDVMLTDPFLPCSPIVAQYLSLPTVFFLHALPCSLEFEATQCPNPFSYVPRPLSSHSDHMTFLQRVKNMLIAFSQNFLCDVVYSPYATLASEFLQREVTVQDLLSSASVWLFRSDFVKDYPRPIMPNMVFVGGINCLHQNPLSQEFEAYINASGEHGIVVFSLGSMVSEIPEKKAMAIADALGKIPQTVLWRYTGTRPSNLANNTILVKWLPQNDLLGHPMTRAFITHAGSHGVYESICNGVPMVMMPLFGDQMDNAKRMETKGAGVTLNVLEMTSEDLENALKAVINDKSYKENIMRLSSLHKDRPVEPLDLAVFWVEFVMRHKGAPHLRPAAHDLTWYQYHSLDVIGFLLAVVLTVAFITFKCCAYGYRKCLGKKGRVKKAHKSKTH

SULT1E1 [4] = molecular target: T2, SULT1E1; type: in vivo; conditions: 600 mg q.d.; day 18 vs day 1; three subjects
Method in brief: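 Plasma from three subjects, sampled on day 1 (oral contraceptive alone) and day 18 (with test compound 600 mg q.d.), was split into duplicate aliquots. One aliquot was hydrolysed with purified arylsulfatase and the other with genetically modified β-glucuronidase, in 1 M Tris-HCl pH 8.0 buffer (stock), at 50°C for 1 h. Total EE was measured by LC-MS/MS. EE AUClast with and without hydrolysis was computed by linear-up/log-down trapezoids.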

Safety and tolerability = type: in vivo, human; conditions: 600 mg q.d. with oral contraceptive, healthy women
Method in brief: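 Throughout the study in healthy women, TEAEs, serious TEAEs and TEAEs leading to discontinuation were monitored, covering oral contraceptive alone and co-administration with test compound 600 mg q.d. Intensity (mild/moderate) and investigator-judged relatedness were recorded. Clinical laboratory parameters, vital signs and ECG were also assessed.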

CYP3A4 [5] = molecular target: T1, CYP3A4; experiment: In vitro CYP3A4 inhibition and induction by ziritaxestat and predictions from it; type: in vitro ADME; conditions: data on file
CYP3A4 [6] = molecular target: T1, CYP3A4; conditions: in vitro studies; cited from earlier work
[7] = day 18 test vs. day 1 reference, ziritaxestat 600 mg q.d.
[8] = OC + ziritaxestat 600 mg q.d. (day 8, SD), n = 14
[9] = OC + ziritaxestat 600 mg q.d. (day 18, MD), n = 13

- increase of AUC0–inf on co-administration with ziritaxestat [1, 7]: 2.4 fold
- increase of Cmax on co-administration with ziritaxestat [1, 7]: 2.8 fold
- AUC(0-inf) [1, 8]: 2.02 ng·h/mL
- AUC(0-inf) [1, 9]: 2.18 ng·h/mL
- AUC(0-inf) ([1]; OC alone (day 1), n = 15, fed): 0.967 ng·h/mL
- Cmax [1, 8]: 0.122 ng/mL
- Cmax ([1]; OC alone (day 1), n = 15): 0.047 ng/mL
- half-life [1, 8]: 30.1 h
- half-life ([1]; OC alone (day 1), n = 15): 22 h
Compound: C#C[C@]1(O)CC[C@H]2[C@@H]3CCc4cc(O)ccc4[C@H]3CC[C@@]21C [Ethinyl estradiol, ethinyl estradiol]

Compound: C[C@@H](c1ncncc1F)[C@](O)(Cn1cncn1)c1ccc(F)cc1F [voriconazole]
- increase of the systemic exposure of EE on co-administration (CYP3A4 [2]; strong CYP3A4 inhibitor co-administered): 60%

- inhibition at 0.5 µM (SULT1E1 [3]; read-out: inhibition of SULT1E1): 66%
Compound: O=c1c(O)c(-c2ccc(O)c(O)c2)oc2cc(O)cc(O)c12 [quercetin, Quercetin]

Compound: CC(C)(C)NC(=O)N[C@H](C(=O)N1C[C@H]2[C@@H]([C@H]1C(=O)NC(CC1CCC1)C(=O)C(N)=O)C2(C)C)C(C)(C)C (some centres unmarked) [boceprevir]
- increase in DRSP exposure on co-administration (CYP3A4 [2]; strong CYP3A4 inhibition): 100%

- IC50 (SULT1E1 [3]): < 800 nM
- effect on EE glucuronidation in vivo (in words) (UGT1A1): potential weak inhibitory effect
- effect on EE sulfation in vivo (in words) (SULT1E1 [4]): potent inhibitor of sulfation
- mode of CYP3A4 inhibition (CYP3A4 [5]): competitive and reversible
Compound: CCc1nc2c(C)cc(N3CCN(CC(=O)N4CC(O)C4)CC3)cn2c1N(C)c1nc(-c2ccc(F)cc2)c(C#N)s1 [ziritaxestat]
- tolerability (in words) (Safety and tolerability): generally well tolerated
- CYP3A4 induction and inhibition in vitro (in words) (CYP3A4 [6]): weak inducer and inhibitor

- AUC(0-inf) [1, 8]: 686 ng·h/mL
- AUC(0-inf) [1, 9]: 708 ng·h/mL
- AUC(0-inf) ([1]; OC alone (day 1), n = 15): 574 ng·h/mL
- Cmax [1, 8]: 21.4 ng/mL
- Cmax [1, 9]: 22.6 ng/mL
- Cmax ([1]; OC alone (day 1), n = 15): 20.7 ng/mL
- Tmax [1, 8]: 2.5 h
- Tmax [1, 9]: 4 h
- half-life [1, 8]: 44.7 h
- half-life [1, 9]: 43.4 h
- half-life ([1]; OC alone (day 1), n = 15): 39 h
Compound: C[C@]12CCC(=O)C=C1[C@@H]1C[C@@H]1[C@H]1[C@@H]3[C@@H]4C[C@@H]4[C@@]4(CCC(=O)O4)[C@@]3(C)CC[C@@H]12 [Drospirenone, drospirenone]
